# Tests used:
# Rattus norvegicus [1] = experiment: Antiinflammatory activity in albino rat assessed as inhibition of carrageenan-induced paw edema at 0.28 mmol/kg, po administered 30 mins before carrageenan challenge measured after 1 hr relative to control; type: functional
# Method in brief: (§1)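 Male albino rats, n = 4 per group. Dosed orally as a suspension in 0.5% w/v CMC in water; controls received CMC alone. 0.1 mL of freshly prepared 1% carrageenan in saline was injected subplantar into the right hind paw 30 min after dosing, with saline in the left paw. Right paw thickness was read by Vernier caliper before and at 1–5 h. Result is % decrease in edema vs control, mean ± S.E.M.; one-way ANOVA.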
# Rattus norvegicus [2] = experiment: Ulcerogenic effect in albino rat assessed as ulcer index at 0.28 mmol/kg, po; type: toxicity, organism-based; details: in vivo
# Method in brief: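 Rat gastric ulcers were graded by area: level I <1 mm², level II 1–3 mm², level III >3 mm². Ulcer index = 1×(level I count) + 2×(level II) + 3×(level III). Reported as mean ± S.E.M., n = 4.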
# Rattus norvegicus [3] = experiment: Antiinflammatory activity in albino rat assessed as inhibition of carrageenan-induced paw edema at 0.28 mmol/kg, po administered 30 mins before carrageenan challenge measured after 2 hrs relative to control; type: functional; method in brief: as §1
# Rattus norvegicus [4] = experiment: Antiinflammatory activity in albino rat assessed as inhibition of carrageenan-induced paw edema at 0.28 mmol/kg, po administered 30 mins before carrageenan challenge measured after 3 hrs relative to celecoxib; type: functional; details: read-out: INH
# Method in brief: (§2)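 Calculated from the 3 h % edema inhibition in carrageenan paw edema (male albino rats, oral dosing in 0.5% CMC 30 min before 1% carrageenan subplantar injection). Expressed as % of the inhibition given by the reference drug in the same assay.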
# Rattus norvegicus [5] = experiment: Antiinflammatory activity in albino rat assessed as inhibition of carrageenan-induced paw edema at 0.28 mmol/kg, po administered 30 mins before carrageenan challenge measured after 3 hrs relative to control; type: functional; method in brief: as §1
# Rattus norvegicus [6] = experiment: Antiinflammatory activity in albino rat assessed as inhibition of carrageenan-induced paw edema at 0.28 mmol/kg, po administered 30 mins before carrageenan challenge measured after 4 hrs relative to control; type: functional; method in brief: as §1
# Rattus norvegicus [7] = experiment: Ulcerogenic effect in albino rat assessed as morphology using hematoxylin and eosin staining at 0.28 mmol/kg, po by light microscopic analysis; type: toxicity, organism-based; details: in vivo
# Method in brief: (§3)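 Stomach sections were dewaxed through graded alcohols to water and stained with haematoxylin for 5–7 min. They were differentiated 5–10 s in 1% HCl in 70% alcohol, then stained with 1% eosin for 10 min, with tap-water washes between steps. The sections were then examined by light microscopy for mucosal and glandular changes.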
# Rattus norvegicus [8] = experiment: Antiinflammatory activity in albino rat assessed as inhibition of carrageenan-induced paw edema at 0.28 mmol/kg, po administered 30 mins before carrageenan challenge measured after 3 hrs relative to indomethacin; type: functional; details: read-out: INH; method in brief: as §2
# Rattus norvegicus [9] = experiment: Antiinflammatory activity in albino rat assessed as inhibition of carrageenan-induced paw edema at 0.28 mmol/kg, po administered 30 mins before carrageenan challenge measured after 5 hrs relative to control; type: functional; method in brief: as §1
# Rattus norvegicus [10] = experiment: Ulcerogenic effect in albino rat assessed as apoptotic glandular epithelial cells using hematoxylin and eosin staining at 0.28 mmol/kg, po by light microscopic analysis; type: toxicity, organism-based, Epithelial cell; details: in vivo; method in brief: as §3
# Rattus norvegicus [11] = experiment: Ulcerogenic effect in albino rat assessed as loss of mucosal membrane using hematoxylin and eosin staining at 0.28 mmol/kg, po by light microscopic analysis; type: toxicity, organism-based; details: in vivo; method in brief: as §3
# Rattus norvegicus [12] = experiment: Ulcerogenic effect in albino rat assessed as capillary inflammatory cells using hematoxylin and eosin staining at 0.28 mmol/kg, po by light microscopic analysis; type: toxicity, organism-based; details: in vivo; method in brief: as §3
SMILES,inhibition in vivo at 280 µmol/kg (Rattus norvegicus [1]) [%],UI (Rattus norvegicus [2]),inhibition in vivo at 280 µmol/kg (Rattus norvegicus [3]) [%],paw edema inhibition relative to celecoxib at 280 µmol/kg (Rattus norvegicus [4]) [%],inhibition in vivo at 280 µmol/kg (Rattus norvegicus [5]) [%],inhibition in vivo at 280 µmol/kg (Rattus norvegicus [6]) [%],Activity (Rattus norvegicus [7]),paw edema inhibition relative to indomethacin at 280 µmol/kg (Rattus norvegicus [8]) [%],inhibition in vivo at 280 µmol/kg (Rattus norvegicus [9]) [%],Activity (Rattus norvegicus [10]),Activity (Rattus norvegicus [11]),Activity (Rattus norvegicus [12])
COc1ccc(-n2nc(C(=O)Nc3ccccc3C)nc2-c2cc(OC)c(OC)c(OC)c2)cc1,19,1.5,30,74,50,46,Non-toxic,64,47,,,
COc1ccc2c(c1)c(CC(=O)O)c(C)n2C(=O)c1ccc(Cl)cc1 [INDOMETHACIN],55,41,68,,78,81,,,86,Toxic,Toxic,Toxic
